ChEMBL document CHEMBL1123814, “Synthesis and beta-lactamase inhibitory properties of 2 beta-[(1,2,3-triazol-1-yl)methyl]-2 alpha-methylpenam-3 alpha-carboxylic acid 1,1-dioxide and related triazolyl derivatives” (J Med Chem, 1987)
Values after ≈ are worked out from the molar mass of the structure shown.

Tests used:
Escherichia coli [1] = assay: Minimum inhibitory concentration against 30 strains of Escherichia coli; format: functional
Escherichia coli [2] = assay: Growth inhibition against Beta lactamase producing bacteria, Escherichia coli (TH-13) was determined for the compound in the combination with Ampicillin; format: functional
Summary of the method: (§1)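 Bacteria (β-lactamase producers) were grown in Mueller Hinton broth and diluted to 10⁷ cfu/mL. They were inoculated into the same medium containing ampicillin plus triazole and incubated at 37 °C for 20 h. The MIC was the lowest concentration leaving the medium free of turbidity.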

Escherichia coli [3] = assay: Growth inhibition against Beta lactamase producing bacteria, Escherichia coli (TH-397) was determined for the compound in the combination with Ampicillin; format: functional; summary of the method: as §1
Proteus mirabilis [4] = assay: Growth inhibition against Beta lactamase producing bacteria, Proteus mirabilis (121K) was determined for the compound in the combination with Ampicillin; format: functional; summary of the method: as §1
Proteus vulgaris [5] = assay: Growth inhibition against Beta lactamase producing bacteria, Proteus vulgaris (IID OX-19)was determined for the compound in the combination with Ampicillin; format: functional; summary of the method: as §1
Serratia marcescens [6] = assay: Growth inhibition against Beta lactamase producing bacteria, Serratia marcescens was determined for the compound in the combination with Ampicillin; format: functional; summary of the method: as §1
Staphylococcus aureus [7] = assay: Growth inhibition against Beta lactamase producing bacteria, Staphylococcus aureus (ATCC90124) was determined for the compound in the combination with Ampicillin; format: functional; summary of the method: as §1
Staphylococcus aureus [8] = assay: Growth inhibition against Beta lactamase producing bacteria, Staphylococcus aureus (S-54K) was determined for the compound in the combination with Ampicillin; format: functional; summary of the method: as §1
Escherichia coli [9] = assay: Minimum inhibitory concentration of Ampicillin required for growth inhibition of Beta lactamase producing bacteria Clinically isolated Escherichia coli (TH-13); format: functional
Summary of the method: (§2)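 The inoculum was 10⁷ cfu/mL, incubated at 37 °C for 20 h. The MIC was the lowest concentration that left the medium free of turbidity.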

Escherichia coli [10] = assay: Minimum inhibitory concentration of Ampicillin required for growth inhibition of Beta lactamase producing bacteria Clinically isolated Escherichia coli (TH-397); format: functional
Summary of the method: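 Broth microdilution in Mueller Hinton broth. Ampicillin was tested with the triazole fixed at 10 µg/mL against a β-lactamase-producing clinical isolate, with an inoculum of 10⁷ cfu/mL. Plates were incubated at 37 °C for 20 h. The MIC was the lowest concentration that left the medium free of turbidity.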

Proteus mirabilis [11] = assay: Minimum inhibitory concentration of Ampicillin required for growth inhibition of Beta lactamase producing bacteria Proteus mirabilis (121K); format: functional
Summary of the method: (§3)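 Micro broth dilution MIC of ampicillin tested on its own. β-Lactamase-producing bacteria were grown in Mueller Hinton broth and inoculated at 10⁷ cfu/mL into medium containing ampicillin.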

Proteus vulgaris [12] = assay: Minimum inhibitory concentration of Ampicillin required for growth inhibition of Beta lactamase producing bacteria Proteus vulgaris (IID OX-19); format: functional; summary of the method: as §3
Serratia marcescens [13] = assay: Minimum inhibitory concentration of Ampicillin required for growth inhibition of Beta lactamase producing bacteria Serratia marcescens; format: functional; summary of the method: as §3
Staphylococcus aureus [14] = assay: Minimum inhibitory concentration of Ampicillin required for growth inhibition of Beta lactamase producing bacteria Staphylococcus aureus (S-54K); format: functional; summary of the method: as §2
Staphylococcus aureus [15] = assay: Minimum inhibitory concentration of Ampicillin required for growth inhibition of Beta lactamase producing bacteria Staphylococcus aureus (ATCC90124); format: functional; summary of the method: as §2
Beta-lactamase OXA-1 = Beta-lactamase OXA-1 (Escherichia coli, UniProt P13661); assay: Inhibitory activity against Beta-lactamase type OXA1 (penicillinase) from Escherichia coli OXA1 using ampicillin (40 uM) as a substrate
Chain of Beta-lactamase OXA-1 (P13661 whole entry): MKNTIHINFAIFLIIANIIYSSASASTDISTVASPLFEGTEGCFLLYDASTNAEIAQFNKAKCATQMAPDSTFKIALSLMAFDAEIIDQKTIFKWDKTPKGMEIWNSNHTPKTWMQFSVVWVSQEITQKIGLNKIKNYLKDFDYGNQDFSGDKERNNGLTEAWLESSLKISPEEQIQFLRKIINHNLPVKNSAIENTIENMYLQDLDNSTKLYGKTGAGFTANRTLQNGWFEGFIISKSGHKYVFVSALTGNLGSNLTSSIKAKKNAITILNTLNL
Summary of the method: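 Isolated β-lactamase tested by microiodometric assay, measuring substrate hydrolysis. Ampicillin substrate at 40 μM. Value reported as the 50% inhibitory concentration.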

[16] = Inhibitory activity against cephalosporinase from Proteus morganii TH-64 using cephalothin (40 uM) as a substrate; […]; set-up: species or system Morganella morganii
Summary of the method: (§4)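 Isolated β-lactamase (cephalosporinase) was inhibited in a microiodometric assay. Substrate concentration was 40 μM, and the 50% inhibitory concentration (M) was determined.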

[17] = Inhibitory activity against cephalosporinase from Proteus vulgaris TH-147 using cephalexin (40 uM) as a substrate; summary of the method: as §4
[18] = Inhibitory activity against cephalosporinase from Proteus morganii TH-64 using cephalothin (40 uM) as a substrate; set-up: species or system Morganella morganii
Summary of the method: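 Isolated β-lactamases were tested by the microiodometric assay, with each line's substrate at 40 μM.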

Structure (SMILES) | MIC50 (Escherichia coli [1]) [µg/mL] | MIC70 (Escherichia coli [1]) [µg/mL] | MIC (Escherichia coli [2]) [µg/mL] | MIC (Escherichia coli [3]) [µg/mL] | MIC (Proteus mirabilis [4]) [µg/mL] | MIC (Proteus vulgaris [5]) [µg/mL] | MIC (Serratia marcescens [6]) [µg/mL] | MIC (Staphylococcus aureus [7]) [µg/mL] | MIC (Staphylococcus aureus [8]) [µg/mL] | further results
CC1(C)S[C@@H]2[C@H](NC(=O)[C@H](N)c3ccccc3)C(=O)N2[C@H]1C(=O)O.CC1(C)[C@H](C(=O)O)N2C(=O)C[C@H]2S1(=O)=O | 12.5 | 100 | 6.25 | 0.78 | 6.25 | 1.56 | 3.13 | 0.2 | 0.2 | 
CC1(C)S[C@@H]2[C@H](NC(=O)C(N)c3ccccc3)C(=O)N2[C@H]1C(=O)O.COC(=O)c1cnnn1C[C@@]1(C)[C@H](C(=O)[O-])C2C(=O)CC2S1(=O)=O.[Na+] (stereo not given in full) |  |  | 6.25 | 6.25 | 0.78 | 0.39 | 25 | 0.2 | 0.2 | 
CC1(C)[C@H](C(=O)O)N2C(=O)C[C@H]2S1(=O)=O.CCN1CCN(C(=O)N[C@@H](C(=O)N[C@@H]2C(=O)N3[C@@H]2SC(C)(C)[C@@H]3C(=O)O)c2ccccc2)C(=O)C1=O | 12.5 | 25 |  |  |  |  |  |  |  | 
CC1(C)S[C@@H]2[C@H](NC(=O)C(N)c3ccccc3)C(=O)N2[C@H]1C(=O)O.C[C@]1(Cn2cc([Si](C)(C)C)nn2)[C@H](C(=O)[O-])C2C(=O)CC2S1(=O)=O.[Na+] (stereo not given in full) |  |  | 100 | 50 | 25 | 1.56 | 100 | 0.39 | 0.78 | 
CC1(C)S[C@@H]2[C@H](/N=C/N3CCCCCC3)C(=O)N2[C@H]1C(=O)O.CC1(C)[C@H](C(=O)O)N2C(=O)C[C@H]2S1(=O)=O | 0.1 | 0.39 |  |  |  |  |  |  |  | 
CC1(C)S[C@@H]2[C@H](NC(=O)C(N)c3ccccc3)C(=O)N2[C@H]1C(=O)O.COC(=O)c1cn(C[C@@]2(C)[C@H](C(=O)[O-])C3C(=O)CC3S2(=O)=O)nn1.[Na+] (stereo not given in full) |  |  | 3.13 | 3.13 | 0.78 | 0.39 | 12.5 | 0.2 | 0.2 | 
CC1(C)S[C@@H]2[C@H](/N=C/N3CCCCCC3)C(=O)N2[C@H]1C(=O)O [AMDINOCILLIN] | 3.13 (≈ 9.62 µM) | 12.5 (≈ 38.4 µM) |  |  |  |  |  |  |  | 
CC1(C)S[C@@H]2[C@H](NC(=O)[C@H](N)c3ccccc3)C(=O)N2[C@H]1C(=O)O [AMPICILLIN] | 400 (≈ 1140 µM) | >400 |  |  |  |  |  |  |  | MIC (Escherichia coli [9]): 200 µg/mL (≈ 572 µM); MIC (Escherichia coli [10]): 400 µg/mL (≈ 1140 µM); MIC (Proteus mirabilis [11]): > 400 µg/mL; MIC (Proteus vulgaris [12]): 200 µg/mL (≈ 572 µM); MIC (Serratia marcescens [13]): 400 µg/mL (≈ 1140 µM); MIC (Staphylococcus aureus [14]): 25 µg/mL (≈ 71.5 µM); MIC (Staphylococcus aureus [15]): 25 µg/mL (≈ 71.5 µM)
CC1=C(C(=O)O)N2C(=O)[C@@H](NC(=O)[C@H](N)c3ccccc3)[C@H]2SC1 [CEPHALEXIN ANHYDROUS] | 25 (≈ 72 µM) | 100 (≈ 288 µM) |  |  |  |  |  |  |  | 
O=C(O)[C@H]1/C(=C/CO)O[C@@H]2CC(=O)N21 [CLAVULANIC ACID] |  |  |  |  |  |  |  |  |  | IC50 (Beta-lactamase OXA-1): 3.2 µM; IC50 [16]: Not Active; IC50 [17]: 0.16 µM
CCN1CCN(C(=O)N[C@@H](C(=O)N[C@@H]2C(=O)N3[C@@H]2SC(C)(C)[C@@H]3C(=O)O)c2ccccc2)C(=O)C1=O [PIPERACILLIN] | 50 (≈ 96.6 µM) | 200 (≈ 386 µM) |  |  |  |  |  |  |  | 
CC1(C)[C@H](C(=O)O)N2C(=O)C[C@H]2S1(=O)=O [SULBACTAM] |  |  |  |  |  |  |  |  |  | IC50 (Beta-lactamase OXA-1): 22 µM; IC50 [18]: 1 µM; IC50 [17]: 0.8 µM
